Experiment [1] is filed under the species Mus musculus. Put plainly: Analgesic activity tested by phenylquinone induced writhing test in mice. The experiment is classed as functional. On the technique in general: In writhing tests, fewer writhes than in controls are read as antinociception.
The target of experiment [2] is T1, Prostaglandin E synthase (Bos taurus) (UniProt Q95L14).
T1 sequence (whole entry): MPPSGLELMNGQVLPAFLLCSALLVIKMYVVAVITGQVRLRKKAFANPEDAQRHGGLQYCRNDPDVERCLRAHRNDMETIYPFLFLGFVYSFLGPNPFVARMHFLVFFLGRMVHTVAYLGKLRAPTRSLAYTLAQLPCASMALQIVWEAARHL
Put plainly: Ability to inhibit prostaglandin synthetase ([3H]PGE2 synthesis) from [3H]arachidonic acid in bovine seminal vesicles. Summed up: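 Formation of [³H]-PGE₂ was measured at no fewer than four compound concentrations, each run in duplicate. ID₅₀, the dose expected to give 50% inhibition of prostaglandin synthesis, was read from dose-response lines.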

In experiment [3] the test system is Mus musculus. Put plainly: Compound was tested orally for its ability to induce gastric lesions in fasted mice (8-animals per group). The class given is functional. The note with it: Stomach, po. Summed up: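 Male mice (eight per group) fasted overnight, then dosed orally. Killed 4 h later; stomachs removed, stretched and examined for bleeding mucosal erosions. ED50 is the dose expected to cause observable mucosal damage in 50% of animals, calculated from dose-response lines.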

Usually ED50 stands for the dose at which the effect has come halfway, by size or by number of responders. Higher therefore signals a need for a large dose.

Converted amounts (≈) assume the structure as drawn.

Consider `COC(=O)C1COc2c(C(=O)c3ccccc3)cc(Cl)cc21` (stereo not given), for which the ED50 in the experiment filed under Mus musculus [1] was determined as 13 mg/kg.
In turn, `O=C(c1ccccc1)c1cc(Br)cc2c1SCC2C(=O)O` (stereo not given) displayed an ID50 in experiment [2] of 1.4 µg/mL (≈ 3.85 µM). Moreover, the 50% effective dose (ED50) in the experiment listed under Mus musculus [1] worked out at 1.3 mg/kg.
Take `O=C(c1ccccc1)c1cc(F)cc2c1OCC2C(=O)O` (stereo not given): it took a dose of 2.9 mg/kg to reach the 50% effect level in the experiment filed under Mus musculus [1] (ED50).
On the same count and under the same terms, the value for `O=C(c1ccccc1)c1cc(Br)cc2c1OCC2C(=O)O` (stereo not given) was > 5 mg/kg.
For the molecule `O=C(c1ccccc1)c1cc(Cl)cc2c1[S+]([O-])CC2C(=O)O` (stereo not given), the ID50 in experiment [2] was > 50 µg/mL. Further, the ED50 in the experiment filed under Mus musculus [1] is > 5 mg/kg.
For the molecule `O=C(c1cccs1)c1cc(Cl)cc2c1OCC2C(=O)O` (stereo not given), the median effective dose (ED50) in the experiment filed under Mus musculus [1] is > 4 mg/kg.
For `O=C(c1ccccc1)c1cc(Cl)cc2c1OCC2C(=O)O` (stereo not given), the ID50 in experiment [2] is 0.25 µg/mL (≈ 0.826 µM). Further, the 50% effective dose (ED50) came out at 150 mg/kg with Mus musculus [3] and 0.8 mg/kg in the experiment filed under Mus musculus [1].
Taken in the same sequence, the figures for `O=C(c1ccccc1)c1cc(Cl)cc2c1SCC2C(=O)O` (stereo not given) were 0.8 µg/mL (≈ 2.51 µM), 23 mg/kg and 0.8 mg/kg.
Turning to `O=C(c1ccccc1)c1cc(Cl)cc2c1S(=O)(=O)CC2C(=O)O` (stereo not given), the ID50 in experiment [2] is > 50 µg/mL. For the same molecule, in the experiment filed under Mus musculus [1], the median effective dose (ED50) was > 5 mg/kg.
With `O=C(c1ccccc1)c1ccc2c(c1)C(C(=O)O)CS2` (stereo not given), the ED50 in the experiment filed under Mus musculus [1] is > 10 mg/kg.
The molecule `O=C(c1ccccc1)c1cccc2c1OCC2C(=O)O` (stereo not given) had an ID50 in experiment [2] of 0.7 µg/mL (≈ 2.61 µM). The median effective dose (ED50) in the experiment listed under Mus musculus [1] was determined as 2.8 mg/kg.
For `O=C(c1ccc(Cl)cc1)c1cc(Cl)cc2c1OCC2C(=O)O` (stereo not given), the ED50 in the experiment listed under Mus musculus [1] is > 4 mg/kg.
On to `Cc1cc(C(=O)c2ccccc2)c2c(c1)C(C(=O)O)CO2` (stereo not given), for which the ID50 in experiment [2] turned out to be 2 µg/mL (≈ 7.08 µM). Moreover, the ED50 in the experiment filed under Mus musculus [1] amounted to 1.9 mg/kg.
`O=C(c1ccccc1)c1cccc2c1COC2C(=O)O` (stereo not given) returned an ID50 in experiment [2] of 5 µg/mL (≈ 18.6 µM). In addition, the ED50 in the experiment listed under Mus musculus [1] is > 16 mg/kg.
`O=C(c1ccccc1)c1cccc2c1SCC2C(=O)O` (stereo not given) showed an ID50 in experiment [2] of 1.2 µg/mL (≈ 4.22 µM). The ED50 in the experiment with Mus musculus [3] is 13 mg/kg; in the experiment listed under Mus musculus [1], 0.6 mg/kg.
The like results for `Cc1cc(CC(=O)O)n(C)c1C(=O)c1ccc(Cl)cc1` [ZOMEPIRAC] were, in that order, 0.6 µg/mL (≈ 2.06 µM), 8 mg/kg and 0.6 mg/kg.

For the origin of these results see ChEMBL document CHEMBL1123287, “7-Aroyl-2,3-dihydrobenzo[b]furan-3-carboxylic acids and 7-benzoyl-2,3-dihydrobenzo[b]thiophene-3-carboxylic acids as analgesic agents” (1986).
